# M4 ag: human M4 muscarinic receptor agonists, primary screen, CHO-K1 cells, Fluo-8 calcium fluorescence; AID 624127, 2012; Muscarinic acetylcholine receptor M4 (Homo sapiens), P08173; activation, % at 3 µM; CHO-K1 hM4/Gqi5; vehicle 0%, full acetylcholine response 100%; hit rate 0.14% among 360,000;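 active means activation above the run mean over all test wells plus 3 SD, cut at about 32% in these data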;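 further: peak over basal fluorescence ratio per well then scaled between controls; 0% = DMSO wells and 100% = acetylcholine at EC100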
# M4 PAM: human M4 muscarinic receptor positive allosteric modulators, primary screen, CHO-K1 cells, Fluo-8 calcium fluorescence. Muscarinic acetylcholine receptor M4 (Homo sapiens), P08173. CHO-K1 hM4/Gqi5, ACh EC20; 0% = ACh EC20, 100% = maximal ACh. activation, % at 3 µM. hit rate 0.4% among 360,000. AID 624126, 2012;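 active means activation above its plate's cutoff, the mean activation of sample wells plus 3 SD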
# CHRM4 antagonist: human M4 muscarinic receptor antagonists, primary screen, CHO cells, Fluo-8 calcium fluorescence; Muscarinic acetylcholine receptor M4 (Homo sapiens), P08173; CHO-hM4 cells, ACh EC80; inhibition, % at 3 µM; hit rate 0.73% among 360,000; AID 624125, 2012;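 active means inhibition above its plate's cutoff, the mean inhibition of sample wells plus 3 SD, cut at about 27% in these data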;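 further: 0% = acetylcholine EC80 with DMSO and 100% = DMSO without agonist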
# M5 antag: human M5 muscarinic receptor antagonists, primary screen, CHO cells, Fluo-8 calcium fluorescence | Muscarinic acetylcholine receptor M5 (Homo sapiens), P08912 | CHO-hM5 cells, ACh EC80 | inhibition, % at 3 µM | AID 624040, 2012 | hit rate 0.59% among 360,000;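 active means inhibition above a per-plate cutoff, the mean of that plate's test compounds plus 3 SD, cut at about 27% in these data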;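 further: 0% = acetylcholine EC80 with DMSO and 100% = DMSO without agonist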
# Target sequence (P08912 whole entry, looked up): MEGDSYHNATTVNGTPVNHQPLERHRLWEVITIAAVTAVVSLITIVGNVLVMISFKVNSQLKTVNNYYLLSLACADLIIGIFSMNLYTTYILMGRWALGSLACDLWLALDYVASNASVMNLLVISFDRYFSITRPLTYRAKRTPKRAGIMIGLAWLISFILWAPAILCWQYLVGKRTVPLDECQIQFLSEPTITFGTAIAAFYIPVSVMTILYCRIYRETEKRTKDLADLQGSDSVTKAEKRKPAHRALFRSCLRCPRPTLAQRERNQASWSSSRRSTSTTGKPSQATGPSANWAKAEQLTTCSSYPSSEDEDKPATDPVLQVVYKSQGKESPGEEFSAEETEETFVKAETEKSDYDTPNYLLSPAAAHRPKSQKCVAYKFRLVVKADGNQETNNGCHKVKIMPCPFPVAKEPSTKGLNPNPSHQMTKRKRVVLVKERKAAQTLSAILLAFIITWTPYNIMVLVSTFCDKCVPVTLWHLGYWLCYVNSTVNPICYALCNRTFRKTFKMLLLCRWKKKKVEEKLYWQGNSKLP
# M5 PAM: human M5 muscarinic receptor positive allosteric modulators, primary screen, CHO-K1 cells, Fluo-8 calcium fluorescence. Muscarinic acetylcholine receptor M5 (Homo sapiens), P08912. CHO-K1 hM5, ACh EC20 PAM; 0% = ACh EC20, 100% = ACh EC100. activation, % at 3 µM. hit rate 0.3% among 360,000;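 active means activation above the run cutoff, the mean activation of all test compounds plus 3 SD, cut at about 18% in these data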
#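 System – CHO-K1 hM5 cells · Compound – 3 µM, single dose · Incubation – compound preincubation 140 s before EC20 acetylcholine addition · Technique – Fluo-8 calcium fluorescence · Measure – Max/basal fluorescence ratio as % of EC20–EC100 ACh window · Benchmarks – low control EC20 acetylcholine (0%), high control EC100 acetylcholine (100%) · Replication – singlicate, one well per test compound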
# CHRM5 agonist: human M5 muscarinic receptor agonists, primary screen, CHO-K1 cells, Fluo-8 calcium fluorescence; activation, % at 3 µM; CHO-K1 hM5 cells; 0% DMSO wells, 100% maximal acetylcholine response; hit rate 0.19% among 360,000; Muscarinic acetylcholine receptor M5 (Homo sapiens), P08912;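 active means activation above the run's mean over test compounds plus 3 SD, cut at about 23% in these data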;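 further: signal is peak over basal fluorescence ratio across the kinetic read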
# The depositor's hits bear a star; + = active, no number. Shown are actives, neighbours in structure and some others; about 1.9% of the full set was active somewhere.
SMILES,M4 ag,M4 PAM,CHRM4 antagonist,M5 antag,M5 PAM,CHRM5 agonist
O=C(c1cc(COc2cccc3cccnc23)on1)N1CCC[C@H]1CO,1,-2,6,14,-2,1
COc1cc2c(cc1OC)CN(C1CCC(C)CC1)CC2 (stereo not drawn),0,-5,-3,-1,3,-2
Cc1ccc(O)c(C2=NNC(c3ccc(Cl)cc3)C2)c1 (stereo not drawn),8,1,2,51*,21*,14
O=C1CC(=C(c2ccccc2)c2ccccc2)C(=O)N1CCCN1CCN(c2cccc(Cl)c2)CC1,-1,-22,28*,3,-22,-8
O=C(Nc1ccc2nc(-c3ccco3)c(-c3ccco3)nc2c1)N1CCN(c2ccccn2)CC1,12,-15,8,25,20*,2
O=C(CN1C(=O)NC2(CCSC2)C1=O)NCc1ccccc1 (stereo not drawn),3,18*,-9,7,5,-1
COc1ccc2cc(C3(C)NC(=O)N(CC(=O)N4CCCCC4)C3=O)ccc2c1 (stereo not drawn),6,0,-1,-4,1,7
O=C(NCc1ccccc1)c1nccnc1CO,0,-1,15,-1,8,-1
CC(=O)c1ccccc1OC(=O)c1ccco1,1,23*,-13,1,2,0
COc1ccc2c(c1)[C@H]1[C@H](CO2)[C@H](c2ccccc2)[C@]2(C)C(=O)Nc3ccc(C)cc3C(=O)N12,1,-7,-2,10,-7,-10
Cc1ccc(-c2cc(C(=O)N3CCN(c4ccccc4O)CC3)c3ccccc3n2)cc1,8,-6,-6,9,-16,6
Cc1sc2ncnc(N3CCC(C(=O)Nc4ccc(C#N)cc4)CC3)c2c1C,3,24*,1,0,1,3
COC(=O)Cc1ccc(OC2(C)CCN(Cc3ccc(-c4ccccn4)cc3)C2)cc1 (stereo not drawn),4,-13,34*,1,-7,-2
Cc1ccc(NC(=O)c2cnc(N3CCN(c4ccccn4)CC3)c3ccccc23)c(Br)c1,12,-21,30*,14,-15,3
Cc1cccnc1CNC(=O)C1CCC(=O)N(CCc2cccc(F)c2)C1 (stereo not drawn),1,5,2,2,-1,-5
CCn1c2ccccc2c2nnc(SCCN3CCOCC3)nc21,4,-7,3,1,1,2
COc1ccc(C(C(=O)Nc2ccc(F)cc2)N2CCN(CC(=O)N3CCCC3)CC2)cc1 (stereo not drawn),2,9,0,4,-9,0
CCOC(=O)c1ccc(Cl)c(S(=O)(=O)N2CCCC2)c1,1,6,-1,-8,3,-3
CSc1ccccc1NC(=O)COC(=O)Cc1cccs1,1,4,7,4,-3,-1
Cc1ccc(C)c(/C(O)=C2\C(=O)C(=O)N(CCCn3ccnc3)C2c2cccnc2)c1 (stereo not drawn),0,6,-13,8,20*,-1
O=[N+]([O-])c1cc2oc3c(c2c(C=NCc2ccccc2)c1O)CCCC3,1,14,35*,3,7,-1
C/C(=N\NC(=O)c1cc2c(s1)CCC(C)C2)c1ccc[nH]1 (stereo not drawn),41*,2,1,2,6,2
CN(C)[C@@H]1CCC[C@H]1OC(=O)C(c1ccccc1)c1ccccc1,0,-14,20,53*,-19,-8
Cc1cccc(NC(=O)CN2C(=O)CCS(=O)(=O)c3ccccc32)c1C,1,-5,3,5,-3,-2
CC(C)(C)n1nnnc1C(c1ccccc1)N1CCN(C/C=C/c2ccccc2)CC1 (stereo not drawn),1,-15,28*,68*,-22,-7
SMILES,M4 ag,M4 PAM,CHRM4 antagonist,M5 antag,M5 PAM,CHRM5 agonist
CC(C)(C)c1ccc(C(=O)NC(=S)NCc2cccnc2)cc1,2,-8,-17,-2,-19,-9
CCN(CC#CCC(O)(c1ccccc1)c1ccccc1)C(C)C,2,-15,31*,18,-19,-8
COc1cc(C(O)c2nc(-c3ccc(N(C)C)cc3)cs2)ccc1F (stereo not drawn),41*,-12,9,5,-11,8
OCCN1CCN(CC/C=C2/c3ccccc3Sc3ccc(Cl)cc32)CC1,5,-11,9,14,-10,2
Nc1ncc(Br)cc1S(=O)(=O)N1CCCCCC1,1,-2,-2,29*,-15,-8
O=C(NNC(=S)NC(=O)C12CC3CC(CC(C3)C1)C2)c1ccncc1,76*,-29,12,12,-16,28*
Cc1nc(CN2CCN(Cc3nc(C(c4ccccc4)c4ccccc4)no3)CC2)cs1,1,-19,26,34*,-15,-10
COC(=O)c1ccc2c(=O)[nH]c(COC(=O)c3c(-c4ccccc4)noc3C)nc2c1,1,14,-12,8,0,0
Cc1oc(-c2cc(F)cc(F)c2)nc1CN1CCN(C(=O)c2ccco2)CC1,3,-6,9,-9,0,4
CCOC(=O)c1ccc(N2CCN(c3ccccc3F)CC2)c(NC(=O)Nc2cccc(OC)c2)c1,3,4,3,45*,-20,-1
CCN(CC)S(=O)(=O)c1ccc(Cl)c(C(=O)NCc2ccco2)c1,3,10,4,-2,11,-4
CC(=O)NCCC(=O)Nc1nc(-c2c[nH]c3ccccc23)cs1,1,16*,-20,-6,1,-1
COC(=O)[C@@]12C[C@@H](CC(=O)NCC34CC5CC(CC(C5)C3)C4)C(=O)N(Cc3ccccc3)C1=CCC(C)(C)C2,0,4,-5,1,0,0
O=C(O)c1cc2c(N3CCC(Cc4ccccc4)CC3)ncnc2s1,1,7,10,-4,0,1
CC1Cc2ccccc2N1C(=O)CN1CCCCC1 (stereo not drawn),17,-7,-2,7,-7,0
CC(C)Oc1ccc(S(=O)(=O)N2CCOCC2)cc1NC(=O)c1ccc(N2CCCC2=O)cc1,4,-5,-1,28*,-12,-5
CCc1ccc(NC(=O)CCCN2C(=O)C3CC=CCC3C2=O)cc1 (stereo not drawn),2,4,-13,29*,-8,-8
CCCn1cnnc1CNC(=O)[C@H]1O[C@@H](n2ccc(N)nc2=O)[C@H](O)[C@@H]1O,0,2,1,-9,2,1
CCOC(=O)c1ccc2c(c1)n(CC)c(/C=C/N(C)c1ccccc1)[n+]2CC,0,-7,-2,-5,4,-1

# Compound activity (PubChem)
